This passage reports IC50 and EC50 results from ChEMBL document CHEMBL1157725 (Bioorg Med Chem, 2010).

What is called pIC50 is −log10 of the IC50, conventionally taken in molar units. As usually defined, the pEC50 is the EC50 on a negative log10 scale, so that one unit is a factor of ten.

Molecules are shown by their SMILES. pEC50, pIC50: −log10 of the molar value. Where only a bound is given, the exact number is not on record here.

One assay concerns MCF7. Briefly: Antiproliferative activity against human MCF7 cells after 24 hrs by SRB assay. In kind it is functional, cell-based. The conditions noted are these: MCF7, 24 h. The procedure, abridged: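 MCF-7 cells are grown for 24 h with or without drug, then for a further 48 h. Total cell protein is measured by sulforhodamine B staining, and the IC₅₀ is derived from it.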
On the technique in general: In SRB staining, fixed cells bind dye roughly in proportion to their protein.

Assay [1] can be described thus: Inhibition of tubulin polymerization by turbidimetry. In outline:
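Tubulin at 10 µM (1.0 mg/mL). Polymerization followed turbidimetrically at 350 nm in temperature-controlled spectrophotometers.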

The nature of assay [2]: Inhibition of tubulin in rat A10 cells assessed as induction of cellular microtubule disassembly after 18 hrs by indirect immunofluorescence technique. In kind it is cell-based. The conditions noted are these: A10, 18 h. In outline: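 A-10 cells plated on glass coverslips and treated with compound at varying concentrations for 18 h. After fixation, microtubules immunostained with a β-tubulin antibody (indirect immunofluorescence) and nuclei stained with DAPI. Read by fluorescence microscopy. Percentage of cellular microtubule loss estimated visually across the concentration range.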

As for `COc1ccc(C(=O)/C=C/c2cc(OC)c(OC)c(OC)c2)cc1B(O)O`, the values for the pIC50 (in the assay on MCF7; in assay [1]) were below 5.60 and below 4.40, respectively. Further, in assay [2], the pEC50 is below 4.82.
